Assay results published in ChEMBL document CHEMBL1137781, “Synthesis and preclinical evaluation of novel PET probes for P-glycoprotein function and expression” (J Med Chem, 2009).

Assays:
[1] = Biodistribution in 50 mg/kg cyclosporin A pretreated Wistar rat frontal cortex at 49+/-11 MBq, iv after 80 mins; assay type: ADME, organism-based; set-up: dose 50 mg/kg, route intravenous; details: in vivo
[2] = Biodistribution in 50 mg/kg cyclosporin A pretreated Wistar rat fat at 49+/-11 MBq, iv after 80 mins; assay type: ADME, organism-based, Adipose tissue; set-up: dose 50 mg/kg, route intravenous; details: in vivo
Summary of the method: (§1)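 Male Wistar rats pretreated via tail vein with saline or cyclosporin A (50 mg/kg, commercial solution), then given the [11C] tracer via penile vein. After microPET scanning the anesthetized rats were killed. Tissues were excised and weighed, and blood was centrifuged into plasma and cells. γ counting with decay correction. Results as SUV (tissue MBq/g × body weight/injected dose).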

Hippocampus [3] = experiment: Biodistribution in Wistar rat hippocampus at 38+/-8 MBq, iv after 80 mins; assay type: ADME, organism-based; details: in vivo
Summary of the method: (§2)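 Male Wistar rats (12 h light/dark, chow ad libitum) were fitted with a femoral arterial cannula under isoflurane. They were pretreated via tail vein with saline, cyclosporin A (50 mg/kg), or nonradioactive tracer compound (15 mg/kg; 10 mg/mL in saline with 35% ethanol). The 11C tracer was then given via penile vein, followed by 76 min microPET. Animals were then terminated; excised tissues were weighed and gamma-counted with decay correction. Values are SUVs (tissue MBq/g × body weight g / injected MBq).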

Cerebellum [4] = experiment: Biodistribution in Wistar rat cerebellum at 38+/-8 MBq, iv after 80 mins; assay type: ADME, organism-based; details: in vivo
[5] = Biodistribution in 50 mg/kg cyclosporin A pretreated Wistar rat entorhinal cortex at 49+/-11 MBq, iv after 80 mins; assay type: ADME, organism-based; set-up: dose 50 mg/kg, route intravenous; details: in vivo; summary of the method: as §1
Duodenum [6] = experiment: Biodistribution in Wistar rat duodenum at 38+/-8 MBq, iv after 80 mins; assay type: ADME, organism-based; details: in vivo; summary of the method: as §2
Lung = experiment: Biodistribution in 50 mg/kg cyclosporin A pretreated Wistar rat lung at 49+/-11 MBq, iv after 80 mins; assay type: ADME, organism-based; set-up: dose 50 mg/kg, route intravenous; details: in vivo
Plasma [7] = experiment: Biodistribution in 50 mg/kg cyclosporin A pretreated Wistar rat plasma at 49+/-11 MBq, iv after 80 mins; assay type: ADME, organism-based; set-up: dose 50 mg/kg, route intravenous; details: in vivo
Striatum [8] = experiment: Biodistribution in Wistar rat striatum at 38+/-8 MBq, iv after 80 mins; assay type: ADME, organism-based; details: in vivo
[9] = Biodistribution in 50 mg/kg cyclosporin A pretreated Wistar rat trachea at 49+/-11 MBq, iv after 80 mins; assay type: ADME, organism-based; set-up: dose 50 mg/kg, route intravenous; details: in vivo
Pons [10] = experiment: Biodistribution in Wistar rat pons at 38+/-8 MBq, iv after 80 mins; assay type: ADME, organism-based; details: in vivo
Liver [11] = experiment: Biodistribution in 50 mg/kg cyclosporin A pretreated Wistar rat liver at 49+/-11 MBq, iv after 80 mins; assay type: ADME, organism-based; set-up: dose 50 mg/kg, route intravenous; details: in vivo
[12] = Biodistribution in Wistar rat medulla at 38+/-8 MBq, iv after 80 mins; assay type: ADME, organism-based, Medulla of organ; details: in vivo; summary of the method: as §2
Colon [13] = experiment: Biodistribution in Wistar rat colon at 38+/-8 MBq, iv after 80 mins; assay type: ADME, organism-based; details: in vivo; summary of the method: as §2
[14] = Biodistribution in Wistar rat fat at 38+/-8 MBq, iv after 80 mins; assay type: ADME, organism-based, Adipose tissue; details: in vivo; summary of the method: as §2
Rattus norvegicus [15] = experiment: AUC in Wistar rat at 38+/-8 MBq, iv; assay type: ADME, organism-based, Plasma; details: in vivo
Summary of the method: (§3)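 Male Wistar rats with a femoral arterial cannula placed under isoflurane. Saline or cyclosporin A (50 mg/kg, commercial solution) given via tail vein, then the [11C] tracer via penile vein. Dynamic microPET over the brain for 76 min, with 14 arterial samples to 60 min. Plasma counted in a γ counter. AUC of whole-brain or plasma SUV over 0-60 min.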

Bone [16] = experiment: Biodistribution in 50 mg/kg cyclosporin A pretreated Wistar rat bone at 49+/-11 MBq, iv after 80 mins; assay type: ADME, organism-based, Bone element; set-up: dose 50 mg/kg, route intravenous; details: in vivo
Summary of the method: (§4)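 Male Wistar rats pretreated with saline or cyclosporin A (50 mg/kg) via tail vein, then given the [11C] tracer via penile vein. Tissues excised after scanning and weighed. γ counting with decay correction. Results as SUV normalized to body weight and injected dose.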

Pons [17] = experiment: Biodistribution in 50 mg/kg cyclosporin A pretreated Wistar rat pons at 49+/-11 MBq, iv after 80 mins; assay type: ADME, organism-based; set-up: dose 50 mg/kg, route intravenous; details: in vivo
Plasma [18] = experiment: Biodistribution in Wistar rat plasma at 38+/-8 MBq, iv after 60 mins; assay type: ADME, organism-based; details: in vivo, 1 h
Muscle tissue [19] = experiment: Biodistribution in Wistar rat muscle at 38+/-8 MBq, iv after 80 mins; assay type: ADME, organism-based; details: in vivo; summary of the method: as §2
[20] = Biodistribution in 50 mg/kg cyclosporin A pretreated Wistar rat bulbus olfactorius at 49+/-11 MBq, iv after 80 mins; assay type: ADME, organism-based, Olfactory bulb; set-up: dose 50 mg/kg, route intravenous; details: in vivo; summary of the method: as §1
Plasma [21] = experiment: Biodistribution in Wistar rat plasma at 38+/-8 MBq, iv after 80 mins; assay type: ADME, organism-based; details: in vivo
Summary of the method: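 Male Wistar rats under isoflurane were given tracer via the penile vein after tail-vein pretreatment with saline or drug. At the end of a 76 min microPET scan the anesthetized animals were terminated. Blood was collected and centrifuged 5 min at 1000g for plasma. Plasma was weighed, γ-counted with decay correction and expressed as SUV (tissue MBq/g × body weight/injected dose).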

[22] = Biodistribution in Wistar rat trachea at 38+/-8 MBq, iv after 80 mins; assay type: ADME, organism-based; details: in vivo
Heart [23] = experiment: Biodistribution in Wistar rat heart at 38+/-8 MBq, iv after 80 mins; assay type: ADME, organism-based; details: in vivo; summary of the method: as §2
Kidney [24] = experiment: Biodistribution in 50 mg/kg cyclosporin A pretreated Wistar rat kidney at 49+/-11 MBq, iv after 80 mins; assay type: ADME, organism-based; set-up: dose 50 mg/kg, route intravenous; details: in vivo
[25] = Biodistribution in 50 mg/kg cyclosporin A pretreated Wistar rat amygdala at 49+/-11 MBq, iv after 80 mins; assay type: ADME, organism-based; set-up: dose 50 mg/kg, route intravenous; details: in vivo; summary of the method: as §4
Pancreas = experiment: Biodistribution in Wistar rat pancreas at 38+/-8 MBq, iv after 80 mins; assay type: ADME, organism-based; details: in vivo; summary of the method: as §2
Spleen = experiment: Biodistribution in Wistar rat spleen at 38+/-8 MBq, iv after 80 mins; assay type: ADME, organism-based; details: in vivo
Liver [26] = experiment: Biodistribution in Wistar rat liver at 38+/-8 MBq, iv after 80 mins; assay type: ADME, organism-based; details: in vivo; summary of the method: as §2
Hippocampus [27] = experiment: Biodistribution in 50 mg/kg cyclosporin A pretreated Wistar rat hippocampus at 49+/-11 MBq, iv after 80 mins; assay type: ADME, organism-based; set-up: dose 50 mg/kg, route intravenous; details: in vivo
[28] = Biodistribution in 50 mg/kg cyclosporin A pretreated Wistar rat cingulate cortex at 49+/-11 MBq, iv after 80 mins; assay type: ADME, organism-based; set-up: dose 50 mg/kg, route intravenous; details: in vivo; summary of the method: as §1
[29] = Biodistribution in Wistar rat entorhinal cortex at 38+/-8 MBq, iv after 80 mins; assay type: ADME, organism-based; details: in vivo; summary of the method: as §2
Colon [30] = experiment: Biodistribution in 50 mg/kg cyclosporin A pretreated Wistar rat colon at 49+/-11 MBq, iv after 80 mins; assay type: ADME, organism-based; set-up: dose 50 mg/kg, route intravenous; details: in vivo; summary of the method: as §1
[31] = Biodistribution in Wistar rat red blood cells at 38+/-8 MBq, iv after 80 mins; assay type: ADME, organism-based, Erythrocyte; details: in vivo
Kidney [32] = experiment: Biodistribution in Wistar rat kidney at 38+/-8 MBq, iv after 80 mins; assay type: ADME, organism-based; details: in vivo; summary of the method: as §2
[33] = Biodistribution in Wistar rat frontal cortex at 38+/-8 MBq, iv after 80 mins; assay type: ADME, organism-based; details: in vivo; summary of the method: as §2
[34] = Biodistribution in Wistar rat cingulate cortex at 38+/-8 MBq, iv after 80 mins; assay type: ADME, organism-based; details: in vivo; summary of the method: as §2
Duodenum [35] = experiment: Biodistribution in 50 mg/kg cyclosporin A pretreated Wistar rat duodenum at 49+/-11 MBq, iv after 80 mins; assay type: ADME, organism-based; set-up: dose 50 mg/kg, route intravenous; details: in vivo; summary of the method: as §1
[36] = Biodistribution in Wistar rat amygdala at 38+/-8 MBq, iv after 80 mins; assay type: ADME, organism-based; details: in vivo
Ileum [37] = experiment: Biodistribution in 50 mg/kg cyclosporin A pretreated Wistar rat ileum at 49+/-11 MBq, iv after 80 mins; assay type: ADME, organism-based; set-up: dose 50 mg/kg, route intravenous; details: in vivo
Rattus norvegicus [38] = experiment: AUC in 50 mg/kg cyclosporin A pretreated Wistar rat at 49+/-11 MBq, iv; assay type: ADME, organism-based, Plasma; set-up: dose 50 mg/kg, route intravenous; details: in vivo; summary of the method: as §3
[39] = Biodistribution in 50 mg/kg cyclosporin A pretreated Wistar rat parietal/temporal/occipital cortex at 49+/-11 MBq, iv after 80 mins; assay type: ADME, organism-based; set-up: dose 50 mg/kg, route intravenous; details: in vivo
Bone [40] = experiment: Biodistribution in Wistar rat bone at 38+/-8 MBq, iv after 80 mins; assay type: ADME, organism-based, Bone element; details: in vivo
[41] = Biodistribution in 50 mg/kg cyclosporin A pretreated Wistar rat red blood cells at 49+/-11 MBq, iv after 80 mins; assay type: ADME, organism-based, Erythrocyte; set-up: dose 50 mg/kg, route intravenous; details: in vivo
Cerebellum [42] = experiment: Biodistribution in 50 mg/kg cyclosporin A pretreated Wistar rat cerebellum at 49+/-11 MBq, iv after 80 mins; assay type: ADME, organism-based; set-up: dose 50 mg/kg, route intravenous; details: in vivo; summary of the method: as §1
Striatum [43] = experiment: Biodistribution in 50 mg/kg cyclosporin A pretreated Wistar rat striatum at 49+/-11 MBq, iv after 80 mins; assay type: ADME, organism-based; set-up: dose 50 mg/kg, route intravenous; details: in vivo
Ileum [44] = experiment: Biodistribution in Wistar rat ileum at 38+/-8 MBq, iv after 80 mins; assay type: ADME, organism-based; details: in vivo; summary of the method: as §2
[45] = Biodistribution in Wistar rat bulbus olfactorius at 38+/-8 MBq, iv after 80 mins; assay type: ADME, organism-based, Olfactory bulb; details: in vivo
[46] = Biodistribution in Wistar rat parietal/temporal/occipital cortex at 38+/-8 MBq, iv after 80 mins; assay type: ADME, organism-based; details: in vivo; summary of the method: as §2
[47] = Biodistribution in 50 mg/kg cyclosporin A pretreated Wistar rat medulla at 49+/-11 MBq, iv after 80 mins; assay type: ADME, organism-based, Medulla of organ; set-up: dose 50 mg/kg, route intravenous; details: in vivo
Heart [48] = experiment: Biodistribution in 50 mg/kg cyclosporin A pretreated Wistar rat heart at 49+/-11 MBq, iv after 80 mins; assay type: ADME, organism-based; set-up: dose 50 mg/kg, route intravenous; details: in vivo
Muscle tissue [49] = experiment: Biodistribution in 50 mg/kg cyclosporin A pretreated Wistar rat muscle at 49+/-11 MBq, iv after 80 mins; assay type: ADME, organism-based; set-up: dose 50 mg/kg, route intravenous; details: in vivo

COc1ccc(CCN([11CH3])CCCC(C#N)(c2ccc(OC)c(OC)c2)C(C)C)cc1OC (configuration not stated)
SUV [1]: 0.52
SUV [2]: 0.5
SUV (Hippocampus [3]): 0.036
SUV (Cerebellum [4]): 0.052
SUV [5]: 0.59
SUV (Duodenum [6]): 0.78
SUV (Lung): 1.95
SUV (Plasma [7]): 0.17
SUV (Striatum [8]): 0.038
SUV [9]: 0.46
SUV (Pons [10]): 0.034
SUV (Liver [11]): 1.84
SUV [12]: 0.044
SUV (Colon [13]): 0.32
SUV [14]: 0.38
AUC (Rattus norvegicus [15]): 100%
SUV (Bone [16]): 0.38
SUV (Pons [17]): 0.68
SUV (Plasma [18]): 0.18
SUV (Muscle tissue [19]): 0.29
SUV [20]: 0.57
SUV (Plasma [21]): 0.13
SUV [22]: 0.35
SUV (Heart [23]): 0.24
SUV (Kidney [24]): 1.07
SUV [25]: 0.62
SUV (Pancreas): 0.82
SUV (Spleen): 0.93
SUV (Liver [26]): 1.23
SUV (Hippocampus [27]): 0.54
SUV [28]: 0.5
SUV [29]: 0.027
SUV (Colon [30]): 0.4
SUV [31]: 0.06
SUV (Kidney [32]): 0.61
SUV [33]: 0.031
SUV [34]: 0.027
SUV (Duodenum [35]): 0.63
SUV [36]: 0.034
SUV (Ileum [37]): 0.56
AUC (Rattus norvegicus [38]): 110%
SUV [39]: 0.64
SUV (Bone [40]): 0.25
SUV [41]: 0.07
SUV (Cerebellum [42]): 0.6
SUV (Striatum [43]): 0.55
SUV (Ileum [44]): 0.49
SUV [45]: 0.038
SUV [46]: 0.036
SUV [47]: 0.67
SUV (Heart [48]): 0.3
SUV (Muscle tissue [49]): 0.37
